Source: ChEMBL document CHEMBL1123669 (J Med Chem, 1987)

Columns and labels:
Homo sapiens = organism: Homo sapiens; test: Inhibition of ADP-induced platelet aggregation; format: functional
Method in brief: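 Human citrated PRP (200g, 15 min, room temperature), aspirin-free donors. Compound in DMF or Me2SO preincubated 5 min with stirred PRP at 37 °C. Aggregation induced by 5 μM ADP, followed turbidimetrically. Repeated at least twice with different donors; IC50 graphical.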

Rattus norvegicus [1] = organism: Rattus norvegicus; test: Inhibition of rat heart cAMP phosphodiesterase
Phosphodiesterase 3 [2] = molecular target: T1, Phosphodiesterase 3 (Homo sapiens, UniProt Q14432+Q13370); test: In vitro inhibition of cyclic AMP phosphodiesterase from human platelets.
Phosphodiesterase 3 [3] = molecular target: T1, Phosphodiesterase 3; test: Inhibition of human platelet cAMP phosphodiesterase at 10e-4 M
Rattus norvegicus [4] = organism: Rattus norvegicus; test: Inhibition of rat heart cAMP phosphodiesterase (weak partial inhibition)

IC50 (Homo sapiens) [µM] | IC25 (Rattus norvegicus [1]) [µM] | IC50 (Phosphodiesterase 3 [2]) [µM] | IC50 (Phosphodiesterase 3 [3]) [µM] | IC25 (Rattus norvegicus [4]) [µM] | Structure (SMILES)
1.9 | 0.7 |  |  |  | CN(C(=O)CCCOc1ccc2[nH]c(=O)ccc2c1)C1CCCCC1 [CILOSTAMIDE]
 |  | 21 |  |  | COc1ccc2nc(O)sc2c1
0.11 | 0.6 | 0.01 |  |  | CN(C(=O)CCCOc1ccc2c(c1)CN1CC(=O)NC1=N2)C1CCCCC1 [LIXAZINONE]
 | > 30 | 4.4 |  |  | CN(C(=O)CCCOc1ccc2[nH]c(=O)oc(=O)c2c1)C1CCCCC1
 |  |  | 35 |  | COc1ccc2c(c1)CNC(=O)N2
 | 1.3 | 3.4 |  |  | CN(C(=O)CCCOc1ccc2c(c1)OCC(=O)N2)C1CCCCC1
62 | 0.32 | 0.29 |  |  | CCCCCCOc1ccc2c(c1)CN1CC(=O)NC1=N2
 | 1.4 | 1.8 |  |  | CN(C(=O)CCCOc1ccc2c(c1)SCC(=O)N2)C1CCCCC1
 | 0.88 | 1.3 |  |  | CN(C(=O)CCCOc1ccc2c(c1)CNC(=O)N2)C1CCCCC1
4 |  | 1.5 |  |  | COc1ccc2c(c1)CN1CC(=O)NC1=N2
2.6 |  |  |  | > 100 | O=C1CN2Cc3c(ccc(Cl)c3Cl)N=C2N1 [ANAGRELIDE]
 | 1.3 | 1.15 |  |  | CN(C(=O)CCCOc1ccc2[nH]c(=O)[nH]c(=O)c2c1)C1CCCCC1
 | 50 | 3.6 |  |  | CN(C(=O)CCCOc1ccc2c(c1)C(=O)NCC(=O)N2)C1CCCCC1
 |  | 100 |  |  | COc1ccc2c(c1)COC(=O)N2
 | > 10 | 10 |  |  | CN(C(=O)CCCOc1ccc2nc(O)sc2c1)C1CCCCC1
 | 1.5 | 1.35 |  |  | CN(C(=O)CCCOc1ccc2c(c1)CCC(=O)N2)C1CCCCC1
 | 1 | 1.15 |  |  | CN(C(=O)CCCOc1ccc2c(c1)COC(=O)N2)C1CCCCC1
 | 0.38 | 0.19 |  |  | CN(C(=O)CCCOc1ccc2c(c1)CSC(=O)N2)C1CCCCC1
 |  | 13 |  |  | COc1ccc2c(c1)CSC(=O)N2
